According to ChEMBL document CHEMBL1240520, “Synthesis of heterocycle-based analogs of resveratrol and their antitumor and vasorelaxing properties” (Bioorg Med Chem, 2010):
Calls of active or inactive are those of the source. No cut-off for these calls is given here.

Key:
[1] = tested on: Aorta; assay: Vasorelaxant activity in Wistar rat aortic rings assessed as reduction in KCL-induced contractile tone; assay type: functional, tissue-based
Procedure, shortened: (§1)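 Endothelium-denuded thoracic aortic rings from male normotensive Wistar rats (250–350 g), equilibrated 60 min, precontracted with KCl 30 mM. Compounds added cumulatively at threefold increasing concentrations up to 30 µM. Efficacy is the maximal relaxation, or the response at 30 µM, as % of KCl tone. pIC50 is −log molar concentration halving tone, not calculated below 50% efficacy; mean ± SE, 5–10 experiments.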

[2] = tested on: MDA-MB-231; assay: Antitumor activity against human MDA-MB-231 cells after 6 days by SRB assay; assay type: functional, cell-based; details: MDA-MB-231, 144 h
Procedure, shortened: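 MDA-MB-231 cells in DMEM with 5% FBS, 37 °C, 5% CO2, seeded 1.3 × 10³ cells/well and adhered 24 h; treated 0.25 to 64 µM (five wells per treatment, vehicle EtOH or DMSO) for 6 days. TCA-fixed, SRB-stained, OD 540 nm. Proliferation index = OD at day 6 / OD at time zero; IC50 from means of three independent experiments.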

[3] = tested on: Aorta; assay: Vasorelaxant activity in Wistar rat aortic rings assessed as reduction in KCL-induced contractile tone in presence of tetraethylammonium chloride; assay type: functional, tissue-based
[4] = tested on: Aorta; assay: Vasorelaxant activity in Wistar rat aortic rings assessed as reduction in KCL-induced contractile tone at 30 uM; assay type: functional; procedure, shortened: as §1

| SMILES | IC50 [1] [µM] | IC50 [2] [µM] | Activity [3] | Emax at 30 µM [4] [%] |
| --- | --- | --- | --- | --- |
| Oc1ccc(-c2nc3c(O)cc(O)cc3s2)cc1 | 12.6 | > 100 | inactive | 80.6 |
| Oc1cc(O)cc(-c2cnc3cc(O)ccc3c2)c1 | – | 17.4 | – | 17.2 |
| Oc1ccc(-c2nc3cc(O)cc(O)c3s2)cc1 | – | 67.6 | inactive | 39.6 |
| Oc1cc(O)cc(-c2nc3cccc(O)c3s2)c1 | 15.5 | 18.1 | inactive | 76.8 |
| Oc1cc(O)cc(-c2cc3cc(O)ccc3o2)c1 | 15.5 | 46.1 | inactive | 77.2 |
| Oc1cc(O)cc(-c2nc3ccc(O)cc3s2)c1 | 12 | 19.4 | Active | 88.2 |
| O/N=C/c1ccc(-c2cc(O)cc(O)c2)cc1O [SALICYLALDOXIME] | – | – | Active | – |
| Oc1cc(O)cc(-c2ccc3cc(O)ccc3c2)c1 | 12.9 | – | inactive | 78.5 |
| Oc1ccc(/C=C/c2cc(O)cc(O)c2)cc1 [RESVERATROL] | 6.92 | – | inactive | 83 |
| Oc1cc(O)cc(-c2cc3ccc(O)cc3nc2Cl)c1 | 15.8 | 47.4 | inactive | 84.6 |
